Laboratory results: ChEMBL document CHEMBL1821664, “Sulfonamides as a new scaffold for hypoxia inducible factor pathway inhibitors” (Bioorg Med Chem Lett, 2011)

Biological target: Hypoxia inducible factors; HIF-1-alpha, HIF-2-alpha (Homo sapiens, UniProt Q16665+Q99814)
Assay: Inhibition of hypoxia-induced HIF1 activation in human LN229 cells expressing HRE-AP reporter gene assessed as HRE remaining activity at 10 uM preincubated for 1 hr under normoxia condition followed by 24 hrs incubation under hypoxia condition by alkaline phosphatase reporter assay relative to control
Assay type: cell-based
Procedure, shortened: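 LN229-HRE-AP cells pre-treated 1 h with compound or vehicle (1% DMSO), then 24 h in 1% O2 hypoxia incubator; cells lysed and alkaline phosphatase activity measured. Hits were compounds reducing hypoxic AP induction >50%; single assay.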

Activity [%]	SMILES
51.5	COc1c(CN(c2ccccc2)S(=O)(=O)c2cc(Cl)ccc2Cl)ccc2c1OC(C)(C)C=C2
64.7	COc1ccc(S(=O)(=O)N(Cc2ccc3c(c2)C=CC(C)(C)O3)C(C)C)cc1OC
63.2	COc1c(CN(C(=O)c2ccc(Br)cc2)c2ccccc2)ccc2c1OC(C)(C)C=C2
41.9	CC(C)N(Cc1ccc2c(c1)C=CC(C)(C)O2)S(=O)(=O)c1cc(Cl)ccc1Cl
79.1	CC1(C)C=Cc2cc(CN(C(=O)c3cccs3)c3ccccc3)ccc2O1
101	CC1(C)C=Cc2cc(C(O)c3cn(C45CC6CC(CC(C6)C4)C5)nn3)ccc2O1 (stereo unspecified)
87.9	CC1(C)C=Cc2cc(C(c3ccccc3)n3cnc4cc(Cl)ccc43)ccc2O1 (stereo unspecified)
105	CC(=O)N(Cc1ccc2c(c1)C=CC(C)(C)O2)C(C)C
61.8	COc1c(CN(C(=O)c2cccs2)c2ccccc2)ccc2c1OC(C)(C)C=C2
95.7	COc1c(C(C)n2cnc3ncccc32)ccc2c1C=CC(C)(C)O2 (stereo unspecified)
76.9	CC(c1ccc2c(c1)C=CC(C)(C)O2)n1cnc2ncccc21 (stereo unspecified)
88.8	COc1c(C(C(C)C)n2cnc3ncccc32)ccc2c1C=CC(C)(C)O2 (stereo unspecified)
86.6	CC(c1ccc2c(c1)C=CC(C)(C)O2)n1ccnc1 (stereo unspecified)

The remaining lines, values behind:

SMILES	Activity [%]
CC1(C)C=Cc2cc(C(O)c3cn(CCNc4ccc([N+](=O)[O-])c5nonc45)nn3)ccc2O1 (stereo unspecified)	116
COc1c(C(C)n2cnc3cc(Cl)ccc32)ccc2c1C=CC(C)(C)O2 (stereo unspecified)	55.7
CCN(CC)C(=O)OCn1cc(C(O)c2ccc3c(c2)C=CC(C)(C)O3)nn1 (stereo unspecified)	97.7
COc1ccc(S(=O)(=O)N(Cc2ccc3c(c2OC)OC(C)(C)C=C3)c2ccccc2)cc1OC	48.6
COc1ccc(S(=O)(=O)N(Cc2ccccc2)Cc2ccc3c(c2OC)OC(C)(C)C=C3)cc1OC	68.5
CC1(C)C=Cc2cc(CN(C(=O)c3ccc(Br)cc3)c3ccccc3)ccc2O1	57.6
CC1(C)C=Cc2cc(C(c3ccccc3)n3cnc4ncccc43)ccc2O1 (stereo unspecified)	83.5
CC1(C)C=Cc2cc(/C=N/O)ccc2O1	91.4
CC(C)N(Cc1ccc2c(c1)C=CC(C)(C)O2)C(=O)c1cccs1	46.2
CC(=O)N(Cc1ccc2c(c1)C=CC(C)(C)O2)c1ccccc1	91.5
CC1(C)C=Cc2cc(C(O)c3cn(Cc4ccccc4)nn3)ccc2O1 (stereo unspecified)	88.8
CC1(C)C=Cc2cc(C(O)n3cc(-c4ccccc4)nn3)ccc2O1 (stereo unspecified)	106
CC(C)N(Cc1ccc2c(c1)C=CC(C)(C)O2)S(=O)(=O)c1ccc([N+](=O)[O-])cc1	43.2
COc1c(C(C)n2ccnc2)ccc2c1C=CC(C)(C)O2 (stereo unspecified)	104
COc1c(C(C(C)C)n2ccnc2)ccc2c1C=CC(C)(C)O2 (stereo unspecified)	135
COc1c(/C=N/O)ccc2c1OC(C)(C)C=C2	89.4
COc1c(CN(c2ccccc2)S(=O)(=O)c2ccc([N+](=O)[O-])cc2)ccc2c1OC(C)(C)C=C2	72.4
CC(C)N(Cc1ccc2c(c1)C=CC(C)(C)O2)C(=O)c1ccc(Br)cc1	63.9
CC1(C)C=Cc2cc(C(O)c3cn(CCOc4ccc5ccc(=O)oc5c4)nn3)ccc2O1 (stereo unspecified)	117
COc1c(CN(Cc2ccccc2)S(=O)(=O)c2ccc(C)cc2)ccc2c1OC(C)(C)C=C2	40.4
COc1c(CN(C(C)=O)c2ccccc2)ccc2c1OC(C)(C)C=C2	108
Cc1ccc(S(=O)(=O)N(Cc2ccc3c(c2)C=CC(C)(C)O3)C(C)C)cc1	55
COc1c(CN(Cc2ccccc2)C(=O)c2cccs2)ccc2c1OC(C)(C)C=C2	67.5
CC1(C)C=Cc2cc(C(c3ccccc3)n3ccnc3)ccc2O1 (stereo unspecified)	88.9
C=Cc1ccc2c(c1)C=CC(C)(C)O2	98.2
CC1(C)C=Cc2cc(C(O)c3cn(C(C)(C)C)nn3)ccc2O1 (stereo unspecified)	90.7
COc1c(CN(c2ccccc2)S(=O)(=O)c2ccc(C)cc2)ccc2c1OC(C)(C)C=C2	58.4
COc1c(CN(Cc2ccccc2)S(=O)(=O)c2cc(Cl)ccc2Cl)ccc2c1OC(C)(C)C=C2	35
